Screening results deposited in PubChem BioAssay by several laboratories.
TRPC4 block = inhibitors of mouse TRPC4 channel, primary screen, Fluo4 calcium, HEK293 TRPC4beta/mu-opioid cells | Short transient receptor potential channel 4 (Mus musculus), Q9QUQ5 | B-score at 10 µM | DAMGO-evoked Fluo4 calcium flux; active compounds read low | AID 2247, 2010 | 0.39% of 300,000 active;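 active means B-score over 3 SD under the library average, no early fluorescence shift, positive overall ratio signal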
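System: stable TRPC4beta/mu-opioid receptor HEK293 cells; Dosing: single-point compound dosing; Measured by: Fluo4 Ca2+ flux fluorescence; Read-out basis: per-well B score of integrated baseline-normalized Fluo4 ratio.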
TRPC4 agonist = activators of mouse TRPC4 channel, primary screen, Fluo4 calcium, HEK293 TRPC4beta/mu-opioid cells; B-score at 10 µM; AID 2237, 2010; 0.49% of 310,000 active; Short transient receptor potential channel 4 (Mus musculus), Q9QUQ5; Fluo4 calcium fluorescence; active compounds read high;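 active means B-score above 5 SD of library B-scores, and initial fluorescence ratio not above library mean plus 5 SD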;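 further: positive B-score marks a calcium rise read as TRPC4 activation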
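system = HEK293 cells stably co-expressing mouse TRPC4beta and mu-opioid receptor | schedule = Fluo4 dye loading 45 min at room temperature, 110 s recording | measure = B-scored integrated calcium fluorescence ratio | signal = Fluo4 calcium-sensitive dye fluorescence, kinetic, 1 Hz baseline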
TRPC6 activator = mouse TRPC6 channel activators, primary screen, cell-based, HEK293, membrane potential dye; Short transient receptor potential channel 6 (Mus musculus), Q61143; B-score at 10 µM; 0.13% of 310,000 active; HEK293-TRPC6 membrane potential dye fluorescence; active compounds read high;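 active means B-score of the integrated fluorescence ratio above library mean plus 3 SD, and starting fluorescence ratio within library mean plus 5 SD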;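 further: higher score means more depolarization so channel activation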
Target sequence (Q61143 whole entry, looked up): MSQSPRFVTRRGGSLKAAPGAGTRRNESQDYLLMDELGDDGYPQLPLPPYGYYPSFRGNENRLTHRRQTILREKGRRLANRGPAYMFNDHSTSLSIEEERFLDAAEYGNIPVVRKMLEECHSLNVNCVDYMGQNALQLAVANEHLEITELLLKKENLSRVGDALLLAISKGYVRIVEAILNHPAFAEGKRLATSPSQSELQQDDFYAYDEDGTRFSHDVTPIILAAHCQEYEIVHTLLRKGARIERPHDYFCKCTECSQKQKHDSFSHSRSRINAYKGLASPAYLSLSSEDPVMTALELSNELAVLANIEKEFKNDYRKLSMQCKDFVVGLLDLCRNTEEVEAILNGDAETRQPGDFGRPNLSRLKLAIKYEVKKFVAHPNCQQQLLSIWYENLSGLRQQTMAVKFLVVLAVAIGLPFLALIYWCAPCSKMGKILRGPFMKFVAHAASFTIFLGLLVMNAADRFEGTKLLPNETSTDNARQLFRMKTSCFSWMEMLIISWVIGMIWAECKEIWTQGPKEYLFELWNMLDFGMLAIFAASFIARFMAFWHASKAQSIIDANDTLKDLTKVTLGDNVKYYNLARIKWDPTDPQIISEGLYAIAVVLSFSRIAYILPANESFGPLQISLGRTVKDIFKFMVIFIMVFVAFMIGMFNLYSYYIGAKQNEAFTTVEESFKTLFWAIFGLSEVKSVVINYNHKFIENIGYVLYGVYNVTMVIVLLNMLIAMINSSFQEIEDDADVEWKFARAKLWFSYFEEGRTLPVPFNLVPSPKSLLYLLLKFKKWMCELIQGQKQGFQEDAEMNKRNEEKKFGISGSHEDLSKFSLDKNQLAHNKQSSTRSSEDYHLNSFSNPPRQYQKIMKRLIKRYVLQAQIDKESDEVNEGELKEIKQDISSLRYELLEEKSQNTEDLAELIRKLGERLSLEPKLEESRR
Pemphigus Ab inh = inhibitors of pemphigus antibody binding to DSG3, primary screen, biochemical, bead-based, flow cytometry, scFv-GFP | Desmoglein-3 (Homo sapiens), P32926 | DSG3-coupled beads, scFv-anti-DSG3-GFP binding; active compounds read low | binding (percent of control), % at 10 µM | 0.48% of 310,000 active;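 active means binding more than 3 SD below its plate's average and above zero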;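 further: hits lower antibody fragment binding to DSG3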
TRPC4 potent = positive allosteric modulators of TRPC4, primary screen, cell-based, mouse TRPC4beta, HEK293 mu-opioid, Fluo-4 calcium; Short transient receptor potential channel 4 (Mus musculus), Q9QUQ5; DAMGO EC20, Fluo-4 Ca2+ flux; active compounds read high; B-score at 10 µM; 0.42% of 310,000 active; AID 2227, 2009;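 active means B-score of calcium response area above 5 SD of library B-scores, with initial fluorescence ratio within 5 SD of library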
TRPC6 inhibitor = mouse TRPC6 channel inhibitors, primary screen, cell-based, HEK293, membrane potential dye. Short transient receptor potential channel 6 (Mus musculus), Q61143. AID 2553, 2010. B-score at 10 µM. ACh-evoked depolarization; active compounds read low. 1.1% of 310,000 active;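 active means B-score under library mean minus 3 SD, initial fluorescence not abnormally high, positive integrated signal ratio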;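 further: B-score derived from integrated fluorescence ratio over the kinetic read; more negative B-score means stronger inhibition of depolarization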
TRPC4 sel inh 2 = second selectivity test of TRPC6 inhibitors: effect on mouse TRPC4; 42% of 920 active; HEK293 TRPC4/MOR, membrane potential dye fluorescence; channel activated by saturating DAMGO dose; inhibition, % at 10 µM; shares compounds with TRPC6 inhibitor; AID 2776;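 active means compounds whose fluorescence signal differed from control wells by over 3 SD, either direction, in both duplicate plates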
TRPC4 spec = mouse TRPC4 modulation by TRPC6 hits, confirmation, selectivity assay for TRPC6 inhibitor project, cell-based, HEK293 TRPC4/mu-opioid, membrane potential dye | shares compounds with TRPC6 inhibitor | membrane potential fluorescence | activity change, negative = inhibition, % at 10 µM | 61% of 920 active | AID 2777, 2010;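 active means rise or fall in signal beyond 3 SD of buffer-only wells in both replicate plates, either sign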;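 further: integrated kinetic ratio of fluorescence range over baseline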
HEK293 MPD ctr 2-1 = nonspecific membrane potential effects, parental HEK293, confirmation, counter-screen for TRPC6 inhibitor project, cell-based, second counter screen | shares compounds with TRPC6 inhibitor | parental HEK293 membrane potential dye fluorescence; maximal acetylcholine challenge after compound addition | signal change vs control, % at 10 µM | 31% of 920 active | AID 2779, 2010;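 active means membrane potential signal moving either way by over 3 SD of the maximum-effect control, in both duplicate plates, meaning non-specific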
HEK293 MPD ctr-1 = membrane potential modulation in parental HEK293, confirmation, counter-screen for TRPC6 inhibitor project, cell-based | 60% of 920 active | shares compounds with TRPC6 inhibitor | membrane potential signal change, % at 10 µM | parental HEK293 membrane potential dye fluorescence;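 active means membrane potential signal shifting up or down by more than 3 SD of buffer-only wells, on both duplicate plates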
HEK293 MPD ctr-2 = parental HEK293 membrane potential modulation, confirmation, counter-screen for TRPC6 modulator project, cell-based; shares compounds with TRPC6 inhibitor; membrane potential dye fluorescence; membrane potential signal change, % at 10 µM; 51% of 2,400 active; AID 488924, 2010;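 active means membrane potential signal moves up or down beyond 5 SD from buffer-only wells, on both duplicate plates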
HEK293 MPD ctr 2-2 = parental HEK293 nonspecific activity of TRPC6 modulators, second screen. 14% of 2,400 active. shares compounds with TRPC6 inhibitor. inhibition, % at 10 µM. membrane potential dye fluorescence; after compound, maximal acetylcholine stimulation;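 active means membrane potential signal drops by more than 5 SD from the mean control signal, in both duplicate plates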
TRPC4 ctr mod = TRPC4 modulation by TRPC6 hit compounds, confirmation, selectivity assay for TRPC6 modulator project, cell-based, HEK293 TRPC4/mu-opioid, membrane potential dye, mouse; shares compounds with TRPC6 inhibitor; membrane potential fluorescence; percent change from control (negative = decrease, positive = increase), % at 10 µM; 69% of 2,400 active; AID 488927, 2010;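 active means membrane potential signal moved up or down beyond 5 SD of buffer control wells, in both duplicate plates, actives on both sides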
TRPC4/MOR inh 2 = second selectivity test of TRPC6 modulators against mouse TRPC4 | inhibition, % at 10 µM | HEK293 TRPC4/mu-opioid, membrane potential dye fluorescence; stimulated with maximal-effect DAMGO | 55% of 2,400 active | shares compounds with TRPC6 inhibitor | AID 488928;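 active means drop in membrane potential signal beyond 5 SD of the control wells in both duplicate plates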;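 further: TRPC4 counter screen for TRPC6 hits run under conditions tuned for TRPC6 not TRPC4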
TRPC6 inh conf = mouse TRPC6 channel inhibitors, confirmation, HEK293 cells, membrane potential dye, duplicate; shares compounds with TRPC6 inhibitor; AID 488960, 2010; inhibition, % at 10 µM; 43% of 3,300 active; ACh-evoked depolarization;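 active means fluorescence ratio falls more than 5 SD below the full-stimulation control mean, in both duplicate runs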;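 further: integrated fluorescence ratio of peak minus minimum over baseline after agonist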
TRPC6 act confirm = mouse TRPC6 channel activators, confirmation, HEK293 cells, membrane potential dye, duplicate | 11% of 2,800 active | shares compounds with TRPC6 inhibitor | activation, % at 10 µM | HEK293-TRPC6 membrane potential dye fluorescence, FDSS;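 active means ratio signal rise beyond 5 SD above unstimulated control wells' mean, seen in both duplicate runs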
A number is an active result. Sampled rows, rich in hits. Any-hit rate of the full collection: about 2.5%.

`CC1=CC(C)(C)N(C(=O)CNC2CCCC2)c2cc(C)ccc21` gave TRPC4 block inactive, TRPC4 agonist inactive, TRPC6 activator inactive, Pemphigus Ab inh inactive, TRPC4 potent inactive, TRPC6 inhibitor -6.4, HEK293 MPD ctr-2 125.0%, HEK293 MPD ctr 2-2 inactive, TRPC4 ctr mod 31.0%, TRPC4/MOR inh 2 45.0% and TRPC6 inh conf 54.5%.
Cc1cccc(-c2nc(NCCCN(C)C)c3ccccc3n2)c1 was read as TRPC4 block inactive, TRPC4 agonist inactive, TRPC6 activator inactive, Pemphigus Ab inh inactive, TRPC4 potent inactive, TRPC6 inhibitor -7.9, TRPC4 sel inh 2 50%, TRPC4 spec -20%, HEK293 MPD ctr 2-1 inactive, HEK293 MPD ctr-1 -242%, TRPC6 inh conf 76% and TRPC6 act confirm inactive.
`COc1ccc(Cl)cc1Nc1cc(C)nc2ccccc12` gave TRPC4 block inactive, TRPC4 agonist inactive, TRPC6 activator inactive, Pemphigus Ab inh inactive, TRPC4 potent inactive, TRPC6 inhibitor -5.4, HEK293 MPD ctr-2 -76%, HEK293 MPD ctr 2-2 inactive, TRPC4 ctr mod -12%, TRPC4/MOR inh 2 70%, TRPC6 inh conf 56% and TRPC6 act confirm inactive.
`CCOc1ccc(CCNC(=O)C2CC(=O)N(c3ccc4c(c3)OCCO4)C2)cc1OCC` (configuration not stated) gave TRPC4 block inactive, TRPC4 agonist inactive, TRPC6 activator inactive, Pemphigus Ab inh inactive, TRPC4 potent inactive and TRPC6 inhibitor inactive.
For Cc1c(OCC(=O)NCCN2CCOCC2)ccc2c3c(c(=O)oc12)CCC3 the results were TRPC4 block inactive, TRPC4 agonist inactive, TRPC6 activator inactive, Pemphigus Ab inh inactive, TRPC4 potent inactive, TRPC6 inhibitor -5.2, HEK293 MPD ctr-2 inactive, HEK293 MPD ctr 2-2 inactive, TRPC4 ctr mod -14%, TRPC4/MOR inh 2 inactive, TRPC6 inh conf inactive and TRPC6 act confirm inactive.
For CC(C)OCCCNC(=O)CN1C(=O)c2cccc3cccc1c23 the results were TRPC4 block inactive, TRPC4 agonist inactive, TRPC6 activator inactive, Pemphigus Ab inh inactive, TRPC4 potent inactive and TRPC6 inhibitor inactive.
`COC(=O)c1ccccc1NC(=O)c1cc[n+]([O-])cc1` gave TRPC4 block inactive, TRPC4 agonist inactive, TRPC6 activator inactive, Pemphigus Ab inh inactive, TRPC4 potent inactive and TRPC6 inhibitor inactive.
For Cc1ccc(NC(=O)CCn2c(=O)[nH]c3ccsc3c2=O)cc1F the results were TRPC4 block inactive, TRPC4 agonist inactive, TRPC6 activator inactive, TRPC4 potent inactive and TRPC6 inhibitor inactive.
COc1cc(/C=C/C(=O)c2ccc3c(c2)OCCO3)cc(Br)c1OCC(=O)N(C)C was read as TRPC4 block inactive, TRPC4 agonist inactive, TRPC6 activator 12.9, Pemphigus Ab inh inactive, TRPC4 potent inactive, TRPC6 inhibitor inactive, HEK293 MPD ctr-2 126.0%, HEK293 MPD ctr 2-2 inactive, TRPC4 ctr mod 27.0%, TRPC4/MOR inh 2 inactive, TRPC6 inh conf inactive and TRPC6 act confirm 51.0%.
Screening CCn1ccc2cc(OC)ccc2c1=S returned TRPC4 block inactive, TRPC4 agonist inactive, TRPC6 activator inactive, Pemphigus Ab inh inactive, TRPC4 potent inactive and TRPC6 inhibitor inactive.
C=CCOC(=O)C1=C(C)N(C)C(=O)NC1c1cc2c(cc1Br)OCO2 (configuration not stated) was read as TRPC4 block inactive, TRPC4 agonist inactive, TRPC6 activator inactive, Pemphigus Ab inh inactive, TRPC4 potent inactive, TRPC6 inhibitor -5.4, HEK293 MPD ctr-2 inactive, HEK293 MPD ctr 2-2 inactive, TRPC4 ctr mod inactive, TRPC4/MOR inh 2 inactive, TRPC6 inh conf inactive and TRPC6 act confirm inactive.
CC(C)=CCC/C(C)=C/CNC(=O)CC1C[C@H](C(=O)N(C(C)C)C(C)C)[C@@]2(C)c3[nH]c4ccccc4c3CCN2C1=O (some centres not stated) was read as Pemphigus Ab inh inactive.
